Bioassay records deposited in PubChem by several laboratories.
Compounds with a hit are over-represented: about 5.8% of the library has one in this group of screens.
Cl transport mod – modulates chloride dependent transport by human KCC2; Q9H2X9; KCC2 cells, thallium flux FluoZin-2 fluorescence; B-score of Tl+ flux slope (higher = more flux/activation; lower = inhibition) at 10 µM; 2.2% of 190,000 active; AID 1456;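 active means thallium flux slope and its plate-corrected score both differing from the plate sample mean at a set confidence after two filtering rounds, in either direction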;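 further: slope of fluorescence scaled to starting intensity during 10 to 20 s after thallium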
RBBP9 inhibitor – human RBBP9 hydrolase inhibition; 0.2% of 220,000 active; recombinant RBBP9, FP-Rh probe fluorescence polarization; inhibition, % at 7.94 µM;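 active means inhibition above the campaign mean of all tested compounds plus 3 SD, cut at about 14% in these data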;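 further: plate controls were DMSO wells with RBBP9 for no effect and wells lacking RBBP9 protein for full effect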
Target sequence (O75884 whole entry, looked up): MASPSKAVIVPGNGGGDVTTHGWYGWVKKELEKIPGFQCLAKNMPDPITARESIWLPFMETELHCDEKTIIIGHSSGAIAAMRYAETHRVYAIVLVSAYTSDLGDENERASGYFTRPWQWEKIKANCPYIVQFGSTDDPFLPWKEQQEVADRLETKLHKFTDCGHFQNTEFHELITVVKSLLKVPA
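Measured by – fluorescence polarization · Test system – RBBP9 protein · Input – 2.5 µM RBBP9 dispensing solution, before mixing · Measure – percent inhibition from mP, scaled between DMSO and no-protein wells · Benchmarks – DMSO-treated enzyme wells and wells lacking RBBP9 · Times – preincubation 30 min plus labeling 45 min at 25 °C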
p47phox inh – blocks human p47phox regulatory protein of NADPH oxidases; p47phox/p22phox peptide binding, fluorescence polarization, 2 h; inhibition, % at 24.7 µM; 0.53% of 220,000 active;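 active means inhibition above about 30%, limit read from the data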;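 further: 0% = p47phox with labelled peptide and 100% = labelled peptide alone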
WT yeast gro inh – growth inhibition of WT yeast, mitochondrial fusion screen. 2.1% of 190,000 active. inhibition, % at 10 µM. AID 1362. mitochondrial fusion phenotypic screen, WT strain; in the data active means inhibition above about 58%; tested in S. cerevisiae
ROMK mod – modulators of human ROMK potassium channel. P48048. Tet-inducible ROMK, thallium flux fluorescence; actives lie on both sides. B-score at 10 µM. 2% of 130,000 active. AID 1918;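 active means signal ratio slope over the read window, or its plate-corrected B-score, at least 3 SD from the plate mean, either direction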;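 further: B-score of the F/F0 ratio slope over 7 to 12 s after thallium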
14-3-3 Bad inh – disrupts binding of bovine 14-3-3 zeta to phospho-Bad peptide; inhibition, % at 21.7 µM; TR-FRET 14-3-3zeta/Dy647-pBad peptide displacement, 1 h; 0.71% of 220,000 active; AID 781; P63103;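 active means inhibition above about 70%, limit read from the data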;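 further: 0% = full 14-3-3 plus peptide FRET controls and 100% = background without 14-3-3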
Target sequence (P63103 whole entry, looked up): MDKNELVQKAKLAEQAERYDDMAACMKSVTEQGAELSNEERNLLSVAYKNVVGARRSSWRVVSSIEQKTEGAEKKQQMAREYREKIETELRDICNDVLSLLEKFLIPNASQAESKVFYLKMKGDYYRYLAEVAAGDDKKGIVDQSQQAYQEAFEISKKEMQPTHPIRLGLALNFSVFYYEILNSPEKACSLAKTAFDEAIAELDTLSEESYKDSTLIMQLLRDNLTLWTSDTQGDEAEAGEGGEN
ROMK hit retest – confirmation of human ROMK potassium channel modulators; normalized thallium flux (F/F0 slope) at 10 µM; shares compounds with ROMK mod; 54% of 3,000 active; ROMK thallium flux, fluorescence ratio; stronger effect = lower value;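 active means Flux at 10 µM at least 3 SD below or above vehicle control mean in one or both replicates; inconclusive means no clear call, values can overlap the other calls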
* = called active by the depositor; ? = inconclusive; . = not tested or not shown.

SMILES | Cl transport mod | RBBP9 inhibitor | p47phox inh | WT yeast gro inh | ROMK mod | 14-3-3 Bad inh | ROMK hit retest
O=C(Nc1ccc(Oc2cccc(C(F)(F)F)c2)nc1)c1cccs1 | 0.53 | -13 | -29 | . | . | 9 | 0.064*
O=C(CSc1nnc(Cc2ccccc2)n1-c1cccc(Cl)c1)NNC(=O)Cc1ccccc1 | 0.44 | -4 | -5 | -11 | . | -11 | .
COCCNC(=O)C(c1ccc(C)o1)N(C(=O)Cn1nnc2ccccc21)c1ccccc1 (stereo not drawn) | -0.021 | 1 | 1 | 6 | 0.45 | -8 | .
Cc1cc(N2CCCC2)ccc1/C=C1\NC(=S)N(C)C1=O | . | -18 | -122 | 35 | -3.2* | -12 | 0.025*
CCn1c(CCNC(=O)c2ccc(Cl)cc2)n[nH]c1=S | 0.73 | -5 | -7 | -9 | 0.72 | -1 | .
CCOc1cc(Cl)c(NC(=O)CC)cc1OCC | -0.057 | -7 | -6 | 1 | 0.51 | -8 | .
Cc1nc2cc(C(=O)OCC(=O)NC34CC5CC(CC(C5)C3)C4)ccc2n1-c1ccccc1 | 0.0027 | -2 | -39 | 59* | -3* | 11 | 0.065*
COc1ccc(C2CC(=O)C(C=NCCN3CCN(C(=S)Nc4ccccc4)CC3)=C(O)C2)cc1OC (stereo not drawn) | -0.13 | -9 | -3 | -5 | 0.52 | -13 | .
O=C(NCc1ccccn1)C(=O)Nc1cccc2ccccc12 | 0 | -9 | -1 | 8 | 0.81 | -11 | .
CC1CCc2cc(F)ccc2N1C(=O)CCl (stereo not drawn) | 0.99 | -1 | -6 | -5 | -4.3* | -3 | 0.048*
Cc1cccn2c(=O)c3cc(S(=O)(=O)c4ccccc4)c(=N)n(CC4CCCO4)c3nc12 (stereo not drawn) | -1 | -7 | -1 | . | 0.08 | 6 | .
S=c1[nH]nc(CCCc2n[nH]c(=S)o2)o1 | -0.1 | -1 | -14 | . | -1.1 | -3 | .
O=C1CCC/C(=N\NC(=O)c2ccc(COc3ccccc3-c3ccccc3)cc2)C1 | 0.0034 | -18 | -13 | -9 | -5.5* | -8 | 0.078
S=C(Nc1ccccc1)N1CCN(C(=S)Nc2ccccc2)CC1 | 0.078 | -13 | 4 | -4 | -13* | -10 | 0.087
COC(=O)c1c(NC(=O)c2c(C)noc2C)sc2c1CCCCCC2 | . | -7 | -2 | -4 | 0.17 | -12 | .
CC1=NNC(=O)C1C(c1ccccc1)C1C(=O)NN=C1C (stereo not drawn) | 0.093 | -3 | -7 | -3 | 0.18 | -11 | .
Cc1csc(SCC(=O)Nc2ccccc2[N+](=O)[O-])n1 | -0.11 | -4 | -14 | 0 | -19* | -5 | ?
COC(=O)c1cc2ccsc2n1Cc1ccccc1F | 0.074 | -6 | -16 | 29 | 0.42 | 2 | .
O=C1CC(N2CCN(Cc3ccc4c(c3)OCO4)CC2)C(=O)N1c1cccc2ccccc12 (stereo not drawn) | 0.82 | -4 | -2 | -17 | -3.1* | -13 | 0.055*
CCc1nnc(NC(=O)C2CCC(CNc3c(N4CCCCC4)c(=O)c3=O)CC2)s1 (stereo not drawn) | 1.8 | -2 | -12 | . | -12* | 3 | 0.086
CC(C)CNC(=S)NC1CC2CCCC(C1)N2C1CCCCC1 (stereo not drawn) | 1.5 | -4 | -2 | 13 | -3.3 | 5 | 0.054*
CCCC(=O)OCC(=O)Nc1ccc2c(c1)OCO2 | -0.011 | -2 | -3 | -10 | -0.25 | 1 | .
Cc1ccc(C(=O)/C=C/c2ccccc2[N+](=O)[O-])cc1 | 0.44 | -7 | -11 | -11 | 1.3 | -5 | .
CCOC(=S)SCC(=O)N1CCc2cc(OC)ccc2C1C1C(=O)CCCC1=O (stereo not drawn) | -0.86 | -2 | 3 | -3 | . | -8 | .
CCOC(=O)c1ccc(Nc2sc(C(=O)c3cccc([N+](=O)[O-])c3)c(N)c2C#N)cc1 | 1 | -10 | -24 | . | . | 54 | .
SMILES | Cl transport mod | RBBP9 inhibitor | p47phox inh | WT yeast gro inh | ROMK mod | 14-3-3 Bad inh | ROMK hit retest
CCN1CCc2nc3ccccc3c(C(=O)Nc3ccc(F)cc3)c2C1 | -0.86 | -9 | -6 | . | -3.3* | -2 | 0.074
O=C(CSc1nc2c(c(C(F)(F)F)n1)CCc1ccccc1-2)NCc1ccccc1 | -0.54 | 1 | -8 | -13 | 0.91 | -10 | .
CSC1=NC(C(Cl)(Cl)Cl)N=C(c2ccc(C)cc2)N1 (stereo not drawn) | 0.16 | -6 | 8 | -13 | 2.7* | -3 | 0.1*
C=C(C)CSc1[nH]c(=O)cc(C)c1C#N | -1.2 | -5 | -13 | 10 | -0.27 | 7 | .
CC(C)N(c1ccccc1)c1ccc(NC(=O)COC(=O)CCN2C(=O)c3cccc([N+](=O)[O-])c3C2=O)cc1 | -1.8 | 5 | 2 | 6 | -0.45 | 9 | .
CN(O)/C=N/C(=S)Nc1ccc(Cl)cc1Cl | 1.2 | -6 | -10 | 3 | 2.4* | -18 | 0.08
COc1ccc2c(c1)c(C(=O)N/N=C/c1ccc(O)c(O)c1)c(C)n2C | 0.57 | -9 | -6 | -5 | -0.013 | -17 | .
C/C(Cc1ccccc1)=N\NC(=O)CNC(=O)c1ccccc1O | -0.24 | -8 | 10 | . | . | -5 | .
CCN(C(=O)COc1ccc(C)nc1[N+](=O)[O-])C1CCS(=O)(=O)C1 (stereo not drawn) | 0.69 | -11 | -3 | 8 | -0.15 | -14 | .
O=C(Nc1ccccc1C(=O)Nc1nnc(C(F)(F)F)s1)c1ccccc1Cl | 0.75 | -13 | -35 | . | . | -6 | 0.061*
O=C(N/N=C/c1sc2ccccc2c1O)c1cccc2ccccc12 | 2.7 | -20 | -25 | 8 | -0.16 | -25 | .
CN(Cc1ccc(Cl)cc1)C(=O)CCl | 0.31 | -6 | 0 | -10 | -4.7* | -2 | ?
COc1ccc2[nH]c(CN3CCN(C(C)C)C(CCO)C3)c(C)c2c1 (stereo not drawn) | 0.1 | -3 | -9 | 4 | -7.8* | 0 | 0.074
COc1ccc(S(=O)(=O)NCc2cc(-c3ccccc3Cl)no2)cc1 | -0.97 | -13 | -1 | 5 | -1.7 | -1 | .
COc1cccc(/C=N/NC(=O)c2cc3c(OC)c(OC)ccc3[nH]2)c1OC | -2 | -1 | -56 | -3 | 0.08 | -18 | .
NNC(=O)Nc1cccc(C(F)(F)F)c1 | . | 0 | -8 | -1 | . | -12 | .
Cc1ccccc1C=Nc1ccccc1C(N)=O | 0.013 | -5 | -2 | -8 | 2.8* | 7 | 0.087
Cn1cc(-c2ccno2)c(C(=O)O)n1 | 0.15 | -7 | -2 | 8 | 1.2 | -8 | .
CC(C)OC(=O)CSc1nc(Cc2cccs2)nc2ccccc12 | 0.058 | -5 | -20 | 2 | -0.76 | 2 | .
